Measurements taken from ChEMBL document CHEMBL2034822, “HPLC-ESIMS(n) profiling, isolation, structural elucidation, and evaluation of the antioxidant potential of phenolics from Paepalanthus geniculatus” (J Nat Prod, 2012).
Calls of active or inactive are those of the source. The rule behind the calls is not given here.

How the values were obtained:
[1] = Antioxidant activity against ABTS radical assessed as trolox equivalents by TEAC assay; type: functional
Outline: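 ABTS radical cation diluted in PBS pH 7.4 to A734 0.70, equilibrated at 30 °C, then added to sample solutions in MeOH at 0.3, 0.5, 1 and 1.5 concentration. Inhibition of A734 versus MeOH blank, run in triplicate, plotted against concentration alongside Trolox standard. TEAC = Trolox concentration equivalent in capacity to 1 mM compound.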

PC-3 [2] = test: Antioxidant activity in human PC3 cells assessed as decrease in t-BuOOH-induced ROS elevation at 1 to 10 uM incubated for 24 hrs prior to t-BuOOH-challenge measured after 30 mins by dichlorofluorescein-based flow cytometric analysis; type: functional, cell-based
Outline: (§1)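 PC3 cells grown in DMEM with 2 mM L-glutamine, 10% heat-inactivated FBS and 1% pen/strep at 37 °C, then exposed to compound for 24 h. Exposed to 300 μM t-BuOOH for 30 min at 37 °C, washed, resuspended at 2 × 10^5 cells/ml in HBSS with 10 μM DCFH-DA for 20 min at 37 °C. DCF read by flow cytometry (FL1-H). Mean ± SEM of three experiments in triplicate; ANOVA with Bonferroni.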

PC-3 [3] = test: Cytotoxicity against human PC3 cells; type: cell-based
PC-3 [4] = test: Antioxidant activity in human PC3 cells assessed as decrease in t-BuOOH-induced ROS elevation at 10 uM incubated for 24 hrs prior to t-BuOOH-challenge measured after 30 mins by dichlorofluorescein-based flow cytometric analysis; type: functional, cell-based; outline: as §1

Row | Compound | Activity [1] [mM] | Activity (PC-3 [2]) | Activity (PC-3 [3]) | Activity (PC-3 [4])
1 | COc1c(O)cc2oc(-c3ccc(O)c(O)c3)c(O[C@@H]3O[C@H](CO[C@@H]4O[C@@H](C)[C@H](OC(C)=O)[C@@H](O)[C@H]4OC(C)=O)[C@@H](O)[C@H](O)[C@H]3O)c(=O)c2c1O | 1.21 | inactive | Non-toxic | 
2 | COc1c2cc(O)cc(O[C@@H]3O[C@H](CO[C@@H]4O[C@H](CO)[C@@H](O)[C@H](O)[C@H]4O)[C@@H](O)[C@H](O)[C@H]3O)c2c(O)c2c(=O)oc(C)cc12 | 1.04 | inactive | Non-toxic | 
3 | COc1cc2oc(-c3ccc(O)c(O)c3)c(O[C@@H]3O[C@H](CO[C@@H]4O[C@@H](C)[C@H](O)[C@@H](O)[C@H]4O)[C@@H](O)[C@H](O)[C@H]3O)c(=O)c2c(O)c1O | 1.54 | inactive | Non-toxic | 
4 | COc1cc(O[C@H]2O[C@H](CO[C@@H]3O[C@H](CO)[C@@H](O)[C@@H](O)[C@H]3O)[C@@H](O)[C@H](O)[C@H]2O)c2c(O)c3c(=O)oc(C)cc3c(OC)c2c1 | 0.57 | inactive | Non-toxic | 
5 | COc1c(O)cc2oc(-c3ccc(O)c(O)c3)c(O[C@@H]3O[C@H](CO[C@@H]4O[C@@H](C)[C@H](O)[C@@H](O)[C@H]4OC(C)=O)[C@@H](O)[C@H](O)[C@H]3O)c(=O)c2c1O | 1.37 | inactive | Non-toxic | 
6 | COc1c(O)cc2oc(-c3ccc(O)c(O)c3)c(O[C@@H]3O[C@H](CO)[C@@H](O)[C@H](O)[C@H]3O)c(=O)c2c1O | 0.525 | inactive | Non-toxic | 
7 | COc1c(O)cc2oc(-c3ccc(O)cc3)c(O[C@@H]3O[C@H](CO)[C@@H](O)[C@H](O)[C@H]3O[C@@H]3O[C@@H](C)[C@H](O)[C@@H](O)[C@H]3O)c(=O)c2c1O | 1.53 | inactive | Non-toxic | 
8 | COc1cc(/C=C/C(=O)OC[C@H]2O[C@@H](Oc3c(-c4ccc(O)cc4)oc4cc(O)c(OC)c(O)c4c3=O)[C@H](O)[C@@H](O)[C@@H]2O)ccc1O | 0.984 | inactive | Non-toxic | 
9 | COc1c(O)cc2oc(-c3ccc(O)cc3)c(O[C@@H]3O[C@H](COC(=O)[C@H]4[C@H](c5ccc(O)cc5)[C@H](C(=O)OC[C@H]5O[C@@H](Oc6c(-c7ccc(O)cc7)oc7cc(O)c(OC)c(O)c7c6=O)[C@H](O)[C@@H](O)[C@@H]5O)[C@H]4c4ccc(O)cc4)[C@@H](O)[C@H](O)[C@H]3O)c(=O)c2c1O [GENICULATIN] | 0.738 | inactive | Non-toxic | 
10 | COc1c(O)cc2oc(-c3ccc(O)cc3)c(O[C@@H]3O[C@H](CO[C@@H]4O[C@@H](C)[C@H](O)[C@@H](O)[C@H]4O)[C@@H](O)[C@H](O)[C@H]3O)c(=O)c2c1O | 2.06 |  | Non-toxic | Active
11 | O=c1c(O[C@@H]2O[C@H](CO)[C@@H](O)[C@H](O)[C@H]2O)c(-c2ccc(O)cc2)oc2cc(O)cc(O)c12 | 1.18 |  |  | 
12 | O=c1c(O)c(-c2ccc(O)c(O)c2)oc2cc(O)cc(O)c12 | 1.87 |  |  | 
13 | O=c1c(O[C@@H]2O[C@H](CO)[C@@H](O)[C@H](O)[C@H]2O)c(-c2ccc(O)c(O)c2)oc2cc(O)cc(O)c12 | 1.78 |  |  | 
14 | COc1c2cc(O)cc(O[C@@H]3O[C@H](CO)[C@@H](O)[C@H](O)[C@H]3O)c2c(O)c2c(=O)oc(C)cc12 | 0.898 | inactive | Non-toxic | 
15 | COc1c(O)cc2oc(-c3ccc(O)cc3)c(O[C@@H]3O[C@H](COC(=O)/C=C/c4ccc(O)cc4)[C@@H](O)[C@H](O)[C@H]3O)c(=O)c2c1O | 1.28 | inactive | Non-toxic | 
16 | COc1c(O)cc2oc(-c3ccc(O)cc3)c(O[C@@H]3O[C@H](CO[C@@H]4O[C@@H](C)[C@H](O)[C@@H](O)[C@H]4OC(C)=O)[C@@H](O)[C@H](O)[C@H]3O)c(=O)c2c1O | 1 | inactive | Non-toxic | 
17 | COc1c(O)cc2oc(-c3ccc(O)cc3)c(O[C@@H]3O[C@H](CO)[C@@H](O)[C@H](O)[C@H]3O)c(=O)c2c1O | 1.27 | inactive | Non-toxic | 
18 | COc1c(O)cc2oc(-c3ccc(O)cc3)c(O[C@@H]3O[C@H](CO[C@@H]4O[C@@H](C)[C@H](O)[C@@H](OC(C)=O)[C@H]4OC(C)=O)[C@@H](O)[C@H](O)[C@H]3O)c(=O)c2c1O | 1.4 | inactive | Non-toxic | 
19 | COc1c(O)cc2oc(-c3ccc(O)cc3)c(O[C@@H]3O[C@H](CO[C@@H]4O[C@@H](C)[C@H](OC(C)=O)[C@@H](O)[C@H]4O)[C@@H](O)[C@H](O)[C@H]3O)c(=O)c2c1O | 0.968 | inactive | Non-toxic | 
20 | COc1c(O)cc2oc(-c3ccc(O)c(O)c3)c(O[C@@H]3O[C@H](CO[C@@H]4O[C@@H](C)[C@H](O)[C@@H](O)[C@H]4O)[C@@H](O)[C@H](O)[C@H]3O)c(=O)c2c1O | 2.02 |  | Non-toxic | Active
21 | COc1cc(O[C@H]2O[C@H](CO[C@H]3O[C@H](CO)[C@@H](O)[C@H](O)[C@H]3O)[C@@H](O)[C@H](O)[C@H]2O)c2c(O)c3c(=O)oc(C)cc3c(OC)c2c1 | 0.706 | inactive | Non-toxic | 
22 | COc1c(O)cc2oc(-c3ccc(O)c(O)c3)c(O[C@@H]3O[C@H](CO[C@@H]4O[C@@H](C)[C@H](OC(C)=O)[C@@H](O)[C@H]4O)[C@@H](O)[C@H](O)[C@H]3O)c(=O)c2c1O | 2.16 |  | Non-toxic | Active
